In the library only some 1.8% were active in any assay of this set; here they are far more common.
Hck-Nef inh = human Hck-Nef kinase inhibition. inhibition, % at 20 µM. Recombinant Hck-YEEI plus Nef, Z-Lyte FRET kinase assay. hit rate 0.68% among 220,000. P08631;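 active means Hck-Nef kinase inhibition above about 50%, limit read from the data; inactive means inhibition below that limit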;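 further: 0% = DMSO with Hck plus Nef and 100% = Hck alone without Nef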
Target sequence (P08631 whole entry, looked up): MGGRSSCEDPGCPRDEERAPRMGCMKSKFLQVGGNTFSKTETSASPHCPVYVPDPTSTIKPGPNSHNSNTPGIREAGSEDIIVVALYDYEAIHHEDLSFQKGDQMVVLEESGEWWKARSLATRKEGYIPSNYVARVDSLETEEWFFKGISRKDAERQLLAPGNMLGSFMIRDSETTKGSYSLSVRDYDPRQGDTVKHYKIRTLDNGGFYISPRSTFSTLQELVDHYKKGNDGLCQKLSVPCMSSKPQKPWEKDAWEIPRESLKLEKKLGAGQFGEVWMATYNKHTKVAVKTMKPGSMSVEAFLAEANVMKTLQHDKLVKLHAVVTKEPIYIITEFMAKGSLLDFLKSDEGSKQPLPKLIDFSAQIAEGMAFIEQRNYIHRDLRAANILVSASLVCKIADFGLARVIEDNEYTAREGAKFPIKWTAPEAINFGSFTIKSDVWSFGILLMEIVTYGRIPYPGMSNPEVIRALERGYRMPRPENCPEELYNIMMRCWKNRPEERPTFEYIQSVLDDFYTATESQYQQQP
Runt-SMMHC FRET = inhibitors of human RUNX1 Runt domain binding to CBFb-SMMHC; Cerulean-Runt/Venus-CBFb-SMMHC FRET ratio 530/480, 1 h; Q01196+Q13951; hit rate 0.74% among 220,000; AID 1434; inhibition, % at 20 µM;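 active means mean inhibition across duplicate retests at 20 µM reaching about 50%, limit read from the data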;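 further: 0% = DMSO wells and 100% = wells with excess untagged CBFb-SMMHC; inhibitors lower the FRET ratio by blocking Runt binding to CBFb-SMMHC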
RanGTP-Imp inh = inhibitors of RanGTP-importin-beta interaction, primary screen, biochemical, FRET, CFP-Ran, YFP-importin-beta, homogeneous; hit rate 1.1% among 300,000; cell-free CFP-Ran/YFP-importin-beta FRET ratio; inhibition, % (no concentration beside the values);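 active means more than half of the replicate wells show a fall in the fluorescence ratio signal beyond about 16%, limit read from the data, passing the limit was not always enough; inconclusive means exactly half of the replicate wells pass the set limit; inactive means fewer than half of replicates pass the limit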;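 further: 0% = DMSO wells and 100% = Ran loaded with GDP instead of GTP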
Runt-CBFb FRET = inhibitors of human RUNX1 Runt domain binding to CBFb; hit rate 0.46% among 220,000; inhibition, % at 20 µM; Q01196+Q13951; Cerulean-Runt/Venus-CBFb FRET ratio 530/480, 1 h;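 active means inhibition over about 50% at 20 µM in the single-dose screen, limit read from the data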;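 further: 0% = DMSO wells and 100% = excess unlabeled CBFb competitor control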
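Measured by: fluorescence energy transfer, 422 nm excitation, 530/480 nm emission; Assay system: Cerulean-Runt domain; Medium: Tris pH 7.5 buffer with BSA; Measure: loss of energy transfer signal; Controls: 5 µM unlabeled CBFb as full-inhibition high control; Incubation: protein complex preformed 1 h, compound exposure 1 h, room temperature, dark.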
Runt-CBFb TRFRET = Runt-CBFb binding inhibition; shares compounds with Runt-CBFb FRET; TR-FRET RUNX1 Runt domain-CBFb binding; inhibition, % at 20 µM; hit rate 20% among 480; in the data active means inhibition above about 40%
YIC counter = counter-screen YIC FRET for RanGTP-importin-beta inhibitors; AID 435026; Purified YIC probe, intramolecular FRET ratio YFP/CFP; hit rate 40% among 1,000; IC50, µM; shares compounds with RanGTP-Imp inh;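 active means fitted half-maximal inhibitory concentration no more than tenfold above the top dose tested; inconclusive means flat fit with 30 to 70% activity, or poor fit; inactive means half-maximal concentration beyond tenfold above the top dose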
* marks the source's active call; other numbers are inactive results; i = inactive; ? = inconclusive; / = no result given.

SMILES | Hck-Nef inh | Runt-SMMHC FRET | RanGTP-Imp inh | Runt-CBFb FRET | Runt-CBFb TRFRET | others
CC(C)c1ccc(NC(=O)NN2CCOCC2)cc1 | -1 | -4 | 0 | 0 | /
Cc1cc2c(c(=O)n1CCc1ccccc1)C(c1ccco1)C(C#N)=C(N)O2 (configuration not stated) | 1 | / | 11 | 62* | 34
CCNC(=S)N(Cc1cc2c(C)ccc(C)c2[nH]c1=O)C1CCCC1 | 20 | 28 | 2 | 60* | 23
Cc1c(NS(=O)(=O)c2ccc3c(c2)CCN3C(=O)C2CC2)c(=O)n(-c2ccccc2)n1C | 1 | -8 | 2 | 57* | -10
CNC(=O)/C(C#N)=C/c1c(N(Cc2ccccc2)Cc2ccccc2)nc2ccccn2c1=O | 0 | 90* | 1 | 63* | 3
Oc1cc(-n2cccn2)c(O)cc1-n1cccn1 | -148 | 100* | 8 | 53* | 8
CC1=Nc2ccccc2/C1=C\c1nc(-c2ccc(F)cc2)oc1O | 2 | -3 | 22* | -18 | / | YIC counter=>26
O=C(Cn1c2ccccc2c(=O)c2ccccc21)N/N=C/c1ccc(N2CCCC2)c([N+](=O)[O-])c1 | 37 | 133* | 28* | 76* | -1 | YIC counter=>50
N#CCCN1CCN(C(=O)c2c(N)no[n+]2[O-])CC1 | 0 | 2 | 0 | 0 | /
Cn1c(N/N=C/c2cc3ccccc3nc2Cl)nc2ccccc21 | -3 | 0 | 17* | 2 | / | YIC counter=i
CCOC(=O)CC1COCCN1C(=O)c1ccc2oc(Cc3ccccc3)nc2c1 (configuration not stated) | / | / | 1 | / | /
Cc1cc(N2C(=O)C=CC2=O)c([N+](=O)[O-])cc1C | 3 | 66 | / | 53* | 35
CCN(CC)c1ccc(NC(=S)NC(=O)c2cccs2)cc1 | 26 | 0 | ? | 23 | /
Cc1ccc(O)c(NC(=O)c2ccc3c(c2)C(=O)N(Cc2cccnc2)C3=O)c1 | / | / | 1 | / | /
O=C(O)c1ccc(NS(=O)(=O)c2ccc(Cl)c(C(=O)Nc3ccccc3[N+](=O)[O-])c2)cc1 | / | / | -2 | / | /
FC(F)Oc1ccc(-c2csc(NNC3=NCCCCC3)n2)cc1 | 2 | 28 | 0 | 55* | 6
Cc1cc(C)c2c(=O)n(CC(=O)N3CCC(N4CCCCC4)CC3)sc2n1 | 1 | 64* | -2 | -10 | /
COc1ccc(NC(=O)c2sc3nc(C)cc(C)c3c2N)c(OC)c1 | / | / | 1 | / | /
COC(=O)C1=CN(Cc2ccc(OC)c(OC)c2)C=C(C(=O)OC)C1c1cccc(O)c1 | / | / | 19* | / | / | YIC counter=17*
Cc1onc(-c2c(F)cccc2Cl)c1C(=O)NC(C)c1ccccc1 (configuration not stated) | / | / | 5 | / | /
CCCCn1c(O)c(N=NC(=O)c2ccco2)c2ccccc21 | 4 | 0 | 2 | -7 | /
Nn1c(SCc2ccccc2F)nnc1-c1ccccn1 | 12 | 0 | -1 | 0 | /
CCN(CC)c1ccc2cc(C(=O)Nc3cccnc3N3CCOCC3)c(=O)oc2c1 | / | 79* | / | 59* | 17
Cc1nn(C)c(Sc2ccccc2N)c1[N+](=O)[O-] | 27 | 51 | -1 | 55* | 14
COC(=O)C1=C(CSc2nc3c(cc2C#N)CN(C)CC3)OC(N)=C(C#N)C1c1ccccc1F (configuration not stated) | -3 | / | 24* | 58* | 55*
SMILES | Hck-Nef inh | Runt-SMMHC FRET | RanGTP-Imp inh | Runt-CBFb FRET | Runt-CBFb TRFRET | others
O=C(c1ccccc1)c1ccccc1N1C(=O)C=CC1=O | -168 | 70* | 1 | 64* | 14
CCCCn1c(=N)c(S(=O)(=O)c2ccc(Br)cc2)cc2c(=O)n3cccc(C)c3nc21 | / | / | 0 | / | /
CC(C)(C)NC(=O)CN(C(=O)c1csnn1)c1cccc2c1CCCC2 | -3 | 1 | -3 | -1 | /
Cc1cc(NC(=O)c2sccc2C)n(-c2nc3ccccc3[nH]2)n1 | 26 | -1 | 3 | 0 | /
Cc1ccc(-c2noc(CN3C(C)CCCC3C)n2)cc1 (configuration not stated) | 12 | -8 | 9 | 84* | -41
CCOC(=O)c1cc2c(=O)n3ccccc3nc2n(CC2CCCO2)c1=NC(=O)/C=C/c1ccccc1 (configuration not stated) | 17 | 86* | -4 | 81* | 33
COCCCNC(=S)N1CCCN(c2nc3cc(C)ccc3cc2C#N)CC1 | 12 | 31 | -8 | 10 | /
O=C(Oc1c(Br)cc(C(=S)N2CCOCC2)cc1Br)c1ccc(Cl)cc1 | -1 | 24 | 17* | 50* | -11 | YIC counter=>50
CCOC(=O)c1ccc(C(=S)N2CCCC2)cc1 | / | / | -2 | / | /
Nc1cccnc1Sc1ccc([N+](=O)[O-])cn1 | 3 | 60 | 2 | 54* | -5
CCOc1ccc(NCc2nnc(SCc3ccc(Cl)cc3)n2-c2ccccc2)cc1 | 1 | 0 | -1 | -4 | /
O=C(NC1CCCCCC1)c1ccc[nH]c1=S | 24 | 60* | 1 | 54* | -36
Cc1ccc(N=Cc2cc3c(cc2O)OC(N)=C(C#N)C3c2ccccc2)cc1 (configuration not stated) | 5 | 117* | 43* | 79* | 4 | YIC counter=>50
Cc1cc(N2CCOCC2)c2c(N)c(C)cc(C)c2n1 | 2 | 41 | / | 62* | -3
CC(=O)Nc1ccc(OC(=O)N2CCCC2)cc1 | / | / | 0 | / | /
Cc1cc(=O)n2[nH]c(C)c(-c3ccccc3)c2n1 | -2 | 4 | -3 | 0 | /
O=C(NNC1=C(C(=O)C(F)(F)F)CCC1)c1ccc(Cl)cc1 | 0 | 3 | -4 | 77* | -32
CCn1nc(NC(=O)c2ccccn2)c2cc3cccc(C)c3nc21 | 5 | 39 | 38* | 60* | -17 | YIC counter=0.86*
COc1ccc(NC(=S)N(CCN2CCOCC2)Cc2cc3cc4c(cc3[nH]c2=O)OCCO4)cc1 | 15 | -8 | -7 | 15 | /
O=C1CSC(c2ccc([N+](=O)[O-])cc2)N1c1ccc(O)cc1 (configuration not stated) | / | / | 1 | / | /
Cn1nc(C(C)(C)C)cc1C(=O)NN1CCOCC1 | / | / | 5 | / | /
Cc1cccc(C)c1Nc1nnc(SC/C(O)=C(\C#N)c2nc3ccccc3[nH]2)s1 | 22 | 23 | 11 | 9 | /
O=c1cc(O)c2sc(Nc3ccc(F)cc3)nc2[nH]1 | 1 | 34 | 4 | 56* | 6
CCN(CC)c1ccc(/C=N/NC(=O)c2ccco2)c(O)c1 | -71 | 82* | 63* | 75* | 20
Cc1cc(O)c(-c2cc(O)c(C)cc2O)cc1O | -165 | 80* | 4 | 58* | 43*
Oc1ccc(-c2csc(-c3cccnc3)n2)cc1O | 30 | 33 | -1 | 53* | 68*
CCOc1ccccc1NC(=O)Nn1cnnc1 | / | / | 3 | / | /
CCn1nnnc1SCC(=O)c1cccc(OC)c1 | 0 | 4 | 1 | 2 | /
